Experimental data as given in paper PMC3830715 (Biochemistry, 2013).
Each block holds one molecule with its values, some of them ahead of it.

Experiments:
[1] = target: T1, WT PDK1 PH domain (Homo sapiens, UniProt O15530); assay type: binding
T1 sequence (O15530 459-550 limits assumed): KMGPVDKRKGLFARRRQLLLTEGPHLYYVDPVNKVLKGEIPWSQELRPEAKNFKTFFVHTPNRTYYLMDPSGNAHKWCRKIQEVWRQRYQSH

[2] = target: T2, T513E PDK1 PH domain (Homo sapiens, UniProt O15530, T513E); assay type: binding; settings: read-out: KD(IP6); free T513E PH domain in solution, 25 °C, physiological buffer
T2 sequence (O15530 459-550 T513E limits assumed): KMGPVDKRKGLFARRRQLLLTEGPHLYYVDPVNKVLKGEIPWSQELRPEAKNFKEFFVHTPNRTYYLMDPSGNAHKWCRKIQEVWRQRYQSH
Method in brief: (§1)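 Free PH domain, purified from Sf9 cells, was titrated with IP₆ in solution at 25 °C. The buffer was HEPES pH 7.4 with 140 mM KCl, 15 mM NaCl, 0.5 mM MgCl₂ and 10 mM DTT. Intrinsic Trp fluorescence was read at ex 284 nm / em 335 nm, slits 1/8 nm. K_DI came from a nonlinear least squares fit assuming homogeneous binding sites.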

[3] = target: T1, WT PDK1 PH domain; assay type: binding; settings: read-out: KD(IP6); free WT PH domain in solution, 25 °C, physiological buffer
Method in brief: as §1

[4] = test system: WT and T513E PDK1 PH domains; assay type: binding, human; settings: PC/PS/PIP3 74/24/2 supported bilayer (dioleoyl PIP3), SE n = 3
[5] = target: T1, WT PDK1 PH domain; assay type: binding; remark: listed apart in the source
Method in brief: (§2)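 PH domain (1 μM, from Sf9 cells) was rapidly mixed by stopped flow with plasma membrane-like SUVs (600 μM total lipid, 6 μM accessible PIP₃). Final concentrations were 0.5 μM protein and 3 μM PIP₃, at 25 °C in HEPES pH 7.4 buffer with 10 mM DTT. Trp-to-dansyl-PE FRET was monitored, and a single-exponential fit gave k_on(app). k_off was estimated from the measured K_D and k_on.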

[6] = target: T2, T513E PDK1 PH domain; assay type: binding
Method in brief: as §2

[7] = target: the molecule itself; experiment: single molecule TIRFM brightness analysis

- membrane-bound protein displaced ([1]; 1 mM IP6, WT PH domain on PIP3 target membranes): less than 5%
- Kd [2]: 30 ± 11 µM
- Kd [3]: 9 ± 3 µM
Molecule: O=P(O)(O)OC1C(OP(=O)(O)O)C(OP(=O)(O)O)C(OP(=O)(O)O)C(OP(=O)(O)O)C1OP(=O)(O)O (centres unmarked) [IP6, Inositol 1,2,3,4,5,6-hexakisphosphate]

- higher affinity for IP4 than for IP6 ([1]; WT PH domain): 80 fold
Molecule: O=P(O)(O)OC1[C@H](O)[C@H](OP(=O)(O)O)C(OP(=O)(O)O)[C@H](OP(=O)(O)O)[C@H]1O (some centres unmarked) [IP4, inositol 1,3,4,5-tetrakis(phosphate)]

- greater PIP3 membrane affinity of dimeric WT relative to monomeric T513E ([1]; plasma membrane-like bilayers): 35 fold
- kon (app) ([5]; WT PH domain 0.5 μM, 3 μM accessible PIP3, 25 °C): 1.6e+06 ± 100000 M⁻¹ s⁻¹
- koff (calc) ([5]; WT PH domain, estimated from measured KD and kon): 0.3 ± 0.2 ms ^−1
- kon (app) ([6]; T513E PH domain 0.5 μM, 3 μM accessible PIP3, 25 °C): 2.5e+06 ± 100000 M⁻¹ s⁻¹
- koff (calc) ([6]; T513E PH domain, estimated from measured KD and kon): 18 ± 5 ms ^−1
Molecule: CCCCCCCCCCCCCCCC(=O)OC[C@H](COP(=O)(O)OC1[C@H](O)[C@H](OP(=O)(O)O)C(OP(=O)(O)O)[C@H](OP(=O)(O)O)[C@H]1O)OC(=O)CCCCCCCCCCCCCCC (some centres unmarked) [PIP3, 1,2-dipalmitoylphosphatidylinositol 3,4,5-trisphosphate]
- higher concentration of T513E PH domain needed relative to WT for same density of membrane-associated single particles (lower affinity for target PIP3 bilayer) [4]: 9.7 ± 1.9 fold

B1: human WT PDK1 PH domain, AF555-labeled (domain or fragment, UniProt O15530 409-556, looked up)
chain: GSNIEQYIHDLDSNSFELDLQFSEDEKRLLLEKQAGGNPWHQFVENNLILKMGPVDKRKGLFARRRQLLLTEGPHLYYVDPVNKVLKGEIPWSQELRPEAKNFKTFFVHTPNRTYYLMDPSGNAHKWCRKIQEVWRQRYQSHPDAAVQ
modifications: Alexa Fluor 555 on the N-terminal Sfp labeling tag (enzymatic labeling, up to ~50% labeling efficiency)
- stoichiometry N [7]: 2
